# Laboratory results as given in ChEMBL document CHEMBL5335820, “Novel quinolinepiperazinyl-aryltetrazoles targeting the blood stage of Plasmodium falciparum” (RSC Med Chem, 2024).
# Active and inactive are the calls of the source. No cut-off for these calls is given here.
# Tests used:
# [1] = Binding affinity to Plasmodium falciparum GAP50 assessed as equilibrium dissociation constant by SPR analysis
# Method in brief: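 GAP50 at 50 μg ml−1 in 10 mM acetate pH 4.5 was amine-coupled (EDC/NHS) onto a CM5 chip. Analytes at several concentrations in 5% DMSO/1× PBS; association 60 s, dissociation 120 s, flow 30 μl min−1. Regeneration with 10 mM glycine pH 3.0 for 30 s. Sensorgrams fitted to a 1:1 Langmuir model giving ka, kd and KD.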
# Plasmodium berghei = test: Antimalarial activity against Plasmodium berghei ANKA infected in mouse model of malaria assessed as reduction in parasite infection by measuring median survival at 100 mg/kg, po; format: functional
# [2] = Toxicity in mouse assessed as lacrimation at 100 mg/kg, po measured after 45 mins; format: organism-based; conditions: in vivo, 0.75 h
# Method in brief: (§1)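 Acute oral toxicity per OECD 423. Mice were fasted 4 h, given a single 100 mg/kg oral dose, and observed for 45 min for signs of acute toxicity, compared with untreated controls.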
# [3] = Toxicity in mouse assessed as effect on urination at 100 mg/kg, po measured after 45 mins; format: organism-based; conditions: in vivo, 0.75 h; method in brief: as §1
# [4] = Toxicity in mouse assessed as drowsiness at 100 mg/kg, po measured after 45 mins; format: organism-based; conditions: in vivo, 0.75 h; method in brief: as §1
# Plasmodium falciparum [5] = test: (§2) Antiplasmodial activity against chloroquine resistant early ring stage Plasmodium falciparum INDO infected in human erythrocytes assessed as reduction in parasite growth at 10 times IC50 concentration preincubated for 6 hrs followed by media replacement without compound for 66 hrs and measured after 72 hrs by Giemsa-staining based analysis; format: functional, organism-based; conditions: Erythrocyte
# Method in brief: (§3)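 Ring-stage survival assay. PfCam3.1R539T or PfINDO rings (0–3 h post-invasion), 1% parasitemia, 2% haematocrit, were exposed to 10× IC50 for 6 h. Compound was removed by three PBS washes, then cultures were grown 66 h in fresh medium. At 72 h, stage progression was assessed on Giemsa smears and revival by SYBR Green I lysis. Triplicate biological samples.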
# Plasmodium falciparum [6] = test: Antiplasmodial activity against chloroquine sensitive Plasmodium falciparum 3D7 infected in human erythrocytes assessed as inhibition of parasite growth at 100 uM incubated for 72 hrs by SYBR green I staining based fluorescence plate reader analysis relative to control; format: functional; conditions: 3D7, Erythrocyte
# Method in brief: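 Pf3D7 grown in O+ human erythrocytes at 4% haematocrit, Albumax (0.05%)-RPMI, 37 °C, 5% O2/5% CO2/90% N2, sorbitol-synchronised at ring stage. Single-point screen at 100 μM, final DMSO 0.4%, triplicate wells, 72 h. Read-out by SYBR Green I lysis buffer (Tris pH 7.5, EDTA, saponin, Triton X-100), 1 h dark at 37 °C, ex 485/em 530 nm. Growth expressed relative to untreated culture.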
# Plasmodium falciparum [7] = test: Antiplasmodial activity against chloroquine resistant Plasmodium falciparum INDO trophozoites infected in human erythrocytes assessed as increase in reactive oxygen species level at 2 times IC50 concentration incubated for 8 hrs by H2DCFDA staining based fluorescence analysis; format: functional, organism-based; conditions: Erythrocyte
# Method in brief: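 PfINDO trophozoites (24–28 h post-invasion), 2% parasitemia, 2% haematocrit, were loaded with CM-H2DCFDA (5 μM, 30 min) and washed with PBS. They were then treated at 2× IC50 for 8 h, and DCF fluorescence was read at 530 nm. Controls were 100 μM H2O2 (positive) and 0.4% DMSO (negative). Triplicate biological samples.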
# Plasmodium falciparum [8] = test: Antimalarial activity against chloroquine resistant trophozoites-stage Plasmodium falciparum INDO infected in human erythrocytes assessed as inhibition of parasite growth incubated for 12 hrs; format: functional, organism-based; conditions: Erythrocyte
# Method in brief: (§4)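 PfINDO cultures were staged at 0–6 h (rings), 18–22 h (trophozoites), 30–34 h (early schizonts) and 40–44 h (late schizonts) post-invasion. Each was exposed to varying concentrations for 12 h, washed free of compound by centrifugation, and grown 48 h in drug-free medium. IC50 came from growth curves, with untreated culture as 100% and chloroquine-treated culture as 0% growth.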
# Plasmodium falciparum [9] = test: as §2, with “artemisinin-resistant” for “chloroquine resistant”, “Cam3.1R539T” for “INDO”; format: functional, organism-based; conditions: Erythrocyte; method in brief: as §3
# [10] = Toxicity in mouse assessed as diarrhea at 100 mg/kg, po measured after 45 mins; format: organism-based; conditions: in vivo, 0.75 h; method in brief: as §1
# [11] = Selectivity index, ratio of CC50 for human HEK293 cells to IC50 of chloroquine resistant Plasmodium falciparum INDO infected in human erythrocytes; format: toxicity, cell-based; conditions: read-out: Ratio CC50/IC50
# Method in brief: (§5)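 Selectivity index = CC50 / PfINDO IC50. CC50 came from MTT assays: 10^4 HEK293 or HUH7 cells per well, seeded overnight and exposed to 0–100 μM for 24 h, then MTT for 4 h at 37 °C with formazan dissolved in DMSO and read at A570. Controls were 0.8% DMSO (full growth) and 10% DMSO (zero growth).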
# Plasmodium falciparum [12] = test: Antiplasmodial activity against chloroquine resistant Plasmodium falciparum INDO infected in human erythrocytes assessed as inhibition of parasite growth at 100 uM incubated for 72 hrs by SYBR green I staining based fluorescence plate reader analysis relative to control; format: functional; conditions: Erythrocyte
# Method in brief: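 Single-concentration screen at 100 μM against PfINDO, triplicate wells, 72 h. Final DMSO was 0.4%. Growth was read by SYBR Green I lysis (excitation 485, emission 530 nm) and expressed relative to untreated culture, taken as 100% growth.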
# Plasmodium falciparum [13] = test: Antimalarial activity against chloroquine resistant late schizont Plasmodium falciparum INDO infected in human erythrocytes assessed as inhibition of parasite growth incubated for 12 hrs; format: functional, organism-based; conditions: Erythrocyte; method in brief: as §4
# Plasmodium falciparum [14] = test: Antimalarial activity against chloroquine resistant early schizont Plasmodium falciparum INDO infected in human erythrocytes assessed as inhibition of parasite growth incubated for 12 hrs; format: functional, organism-based; conditions: Erythrocyte; method in brief: as §4
# [15] = Selectivity index, ratio of CC50 for human Huh-7 cells to IC50 for antiplasmodial activity against chloroquine resistant Plasmodium falciparum INDO infected in human erythrocytes; format: toxicity, cell-based; conditions: read-out: Ratio CC50/IC50; method in brief: as §5
# [16] = Cytotoxicity against human Huh-7 cells assessed as reduction in cell viability incubated for 24 hrs by MTT assay; format: toxicity, cell-based
# [17] = Toxicity in mouse assessed as death at 100 mg/kg, po measured after 45 mins; format: organism-based; conditions: in vivo, 0.75 h; method in brief: as §1
# Plasmodium falciparum [18] = test: Antiplasmodial activity against chloroquine resistant Plasmodium falciparum INDO infected in human erythrocytes assessed as inhibition of parasite growth incubated for 72 hrs by SYBR green I staining based fluorescence plate reader analysis; format: functional, organism-based; conditions: Erythrocyte
# Method in brief: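 Pf3D7 or PfINDO was cultured in O+ human erythrocytes at 37 °C under 5% O2/5% CO2/90% N2 and ring-synchronised with 5% sorbitol. Cultures were exposed to 0–100 μM in triplicate for 72 h, with final DMSO 0.4%. After SYBR Green I lysis buffer (1 h, dark, 37 °C), fluorescence was read at 485/530 nm. Chloroquine-well counts were subtracted as background, and IC50 was obtained by non-linear regression.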
# [19] = Toxicity in mouse assessed as effect on eye colour at 100 mg/kg, po measured after 45 mins; format: organism-based; conditions: in vivo, 0.75 h; method in brief: as §1
# [20] = Toxicity in mouse assessed as effect on water intake at 100 mg/kg, po measured after 45 mins; format: organism-based; conditions: in vivo, 0.75 h; method in brief: as §1
# [21] = Cytotoxicity against human HEK293 cells assessed as reduction in cell viability incubated for 24 hrs by MTT assay; format: toxicity, cell-based
# [22] = Toxicity in mouse assessed as changes in skin at 100 mg/kg, po measured after 45 mins; format: organism-based; conditions: in vivo, 0.75 h; method in brief: as §1
Structure (SMILES),Kd [1] [nM],Survival (Plasmodium berghei) [days],Activity [2],Activity [3],Activity [4],Activity (Plasmodium falciparum [5]),inhibition at 100 µM (Plasmodium falciparum [6]) [%],Activity (Plasmodium falciparum [7]),IC50 (Plasmodium falciparum [8]) [nM],Activity (Plasmodium falciparum [9]),Activity [10],selectivity ratio [11],inhibition at 100 µM (Plasmodium falciparum [12]) [%],IC50 (Plasmodium falciparum [13]) [nM],IC50 (Plasmodium falciparum [14]) [nM],selectivity ratio [15],CC50 at 24 h [16] [nM],Activity [17],IC50 (Plasmodium falciparum [18]) [nM],Activity [19],other results
O=C(Cn1nnc(-c2cccc([N+](=O)[O-])c2)n1)N1CCN(c2ccnc3cc(Cl)ccc23)CC1,< 100000,22,Non-Toxic,Non-Toxic,Non-Toxic,inactive,> 50,Active,2720,Active,Non-Toxic,223,> 50,7100,2150,223,400000,Non-Toxic,1790,Non-Toxic,Activity [20]: Non-Toxic; CC50 at 24 h [21]: > 400000 nM; Activity [22]: Non-Toxic
Clc1ccc2c(N3CCN(CCCn4nnc(-c5ccc(Br)cc5)n4)CC3)ccnc2c1,< 100000,28,Non-Toxic,Non-Toxic,Non-Toxic,inactive,> 50,Active,2160,inactive,Non-Toxic,178,> 50,1500,2810,128,288000,Non-Toxic,2250,Non-Toxic,Activity [20]: Non-Toxic; CC50 at 24 h [21]: 400000 nM; Activity [22]: Non-Toxic
